Measurements from different studies.
Each line is one published result; the experiments were not run side by side. Converted amounts (≈) assume the structure as drawn.
Organism: Escherichia coli
Effect on: microbial growth

Oc1cccc(-c2nc3ccccc3[nH]2)c1  MIC (broth dilution; ATCC25922): 64 µg/mL (≈ 304 µM)
CC(C)Oc1c(NC(=O)c2ccc(NC(=O)[C@H](CC(N)=O)NC(=O)c3ccc(NC(=O)c4ccc(S(C)(=O)=O)cc4)cc3)cc2)ccc(C(=O)Nc2ccc(C(=O)O)cc2)c1O  MIC (DSM1116): 2 µg/mL (≈ 2.31 µM)
CC1(C)S[C@@H]2[C@H](NC(=O)[C@H](N)c3ccccc3)C(=O)N2[C@H]1C(=O)O  MIC (broth dilution; ATCC25922): 8 µg/mL (≈ 22.9 µM)
Cc1ccc2nc(-c3ccc(F)cc3)[nH]c2c1  MIC (broth dilution; ATCC25922): 64 µg/mL (≈ 283 µM)
N=C(N)c1ccc(OCc2ccccc2COc2ccc(C(=N)N)cc2)cc1  MIC (broth dilution; ATCC25922): > 200 µg/mL
CC(C)Oc1c(NC(=O)c2ccc(NC(=O)[C@H](CC(N)=O)NC(=O)c3ccc(NC(=O)c4ccc(C#N)c(F)c4)cc3)cc2)ccc(C(=O)Nc2ccc(C(=O)O)cc2)c1O  MIC (DSM1116): 0.25 µg/mL (≈ 0.301 µM)
N=C(N)c1ccccc1OCc1cccc(COc2ccccc2C(=N)N)c1  MIC (BW25113): > 200 µg/mL
Clc1ccc(-c2nc3ccccc3[nH]2)cc1Cl  MIC (broth dilution; ATCC25922): 32 µg/mL (≈ 122 µM)
CC(C)Oc1c(NC(=O)c2ccc(NC(=O)[C@H](CC(N)=O)NC(=O)c3ccc(CNC(=O)c4ccc(C#N)cc4)cc3)cc2)ccc(C(=O)Nc2ccc(C(=O)O)cc2)c1O  MIC (DSM1116): > 64 µg/mL
N=C(N)c1ccc(OCc2ccc3ccc(COc4ccc(C(=N)N)cc4)cc3c2)cc1  MIC (BW25113; 20 h): > 200 µg/mL
